Results on 18 compounds are retold here after ChEMBL document CHEMBL1145774, “Synthesis and biological effects of novel 2-amino-3-naphthoylthiophenes as allosteric enhancers of the A1 adenosine receptor” (J Med Chem, 2003).

The target of experiment [1] is T1, Adenosine receptor A3 (Homo sapiens) (UniProt P0DMS8).
T1 sequence (whole entry): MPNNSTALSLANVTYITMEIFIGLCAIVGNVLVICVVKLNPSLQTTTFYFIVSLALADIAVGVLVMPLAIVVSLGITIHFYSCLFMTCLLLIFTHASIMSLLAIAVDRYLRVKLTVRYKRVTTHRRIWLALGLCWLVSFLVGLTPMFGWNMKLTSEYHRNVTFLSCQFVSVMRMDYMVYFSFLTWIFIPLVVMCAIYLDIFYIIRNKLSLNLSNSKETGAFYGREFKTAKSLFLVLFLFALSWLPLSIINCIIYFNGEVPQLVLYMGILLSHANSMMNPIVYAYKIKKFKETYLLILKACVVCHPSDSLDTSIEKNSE
Description: Ability to displace the binding of [3H]-MRE 3008-F20 to the ligand binding site of CHO:hA3 (human Adenosine receptor) at concentration of 10 uM. In short, it runs like this:
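Assays used 2 nM [3H]MRE 3008F20 on CHO:hA3 membranes (100 µg protein, ADA-treated) for 150 min at 4 °C, in Tris-HCl with MgCl2 and 1 mM EDTA, pH 7.4, with compound from DMSO (1% final). Bound ligand was separated by filtration. Results are % displacement by 10 µM compound, ±STD, n = 3.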

Experiment [2] concerns the target T2, Adenosine receptor A1 (Homo sapiens) (UniProt P30542).
T2 sequence (whole entry): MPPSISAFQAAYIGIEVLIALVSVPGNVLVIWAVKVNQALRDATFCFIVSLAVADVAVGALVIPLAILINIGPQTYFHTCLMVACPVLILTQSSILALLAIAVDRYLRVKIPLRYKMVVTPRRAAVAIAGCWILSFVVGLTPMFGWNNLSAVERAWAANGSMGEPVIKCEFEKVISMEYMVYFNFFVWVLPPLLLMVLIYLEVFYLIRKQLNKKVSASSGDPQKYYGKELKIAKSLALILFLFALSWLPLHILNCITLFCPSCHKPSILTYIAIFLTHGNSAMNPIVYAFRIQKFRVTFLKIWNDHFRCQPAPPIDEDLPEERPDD
Description: Percent change in cAMP content of CHO (Chinese hamster ovary) cells expressing human Adenosine A1 receptor at 0.01 uM. The format is functional, cell-based. An outline of the steps: (§1)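 CHO cells stably expressing human A1 receptor (~8000 fmol/mg protein) were grown in Ham's F-12 with 10% FBS and G-418 for 48 h to confluence. HCl (50 mM final) stopped the reaction, and cAMP was measured by radioimmunoassay. Values are % change versus no-compound control, mean ± SEM of six experiments.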

Experiment [3] has as its target T2, Adenosine receptor A1 (Homo sapiens). Description: Percent change in cAMP content of CHO (Chinese hamster ovary) cells expressing human Adenosine A1 receptor at 0.1 uM. In kind it is functional, cell-based. In short, it runs like this:
as §1

The target is the same in experiment [4]. Nature of the experiment: Percent change in cAMP content of CHO (Chinese hamster ovary) cells expressing human Adenosine A1 receptor at 1 uM. In kind it is functional, cell-based. In short, it runs like this: as §1
Experiment [5] has the same target. Description: Percent change in cAMP content of CHO (Chinese hamster ovary) cells expressing human Adenosine A1 receptor at 10 uM. In kind it is functional, cell-based. An outline of the steps:
as §1

For experiment [6] the target is unchanged. Description: Dissociation rate of [3H]CCPA from Adenosine A1 receptor expressing CHO cells at 10 uM as percent t1/2. In kind it is cell-based. In short, it runs like this: (§2)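 [3H]CCPA was bound to ADA-treated CHO:hA1 membranes in 50 mM Tris-HCl pH 7.4 at 25 °C. Dissociation was started by adding R-PIA (1 µM) with test agent (10 µM), and specific binding was measured 2–180 min afterwards. Kinetic fits gave t1/2 and K-1, expressed as % change from control. Values are the mean of three experiments.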

The target of experiment [7] is Adenosine receptor A2a (Homo sapiens) (UniProt P29274). Nature of the experiment: Ability to displace the binding of [3H]-ZM 241385, to the ligand binding site of CHO:hA2A (human Adenosine A2A receptor) at concentration of 10 uM. In short, it runs like this:
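CHO:hA2A membranes (100 µg protein, ADA-treated) were incubated with 2 nM [3H]ZM 241385 in Tris-HCl with MgCl2, pH 7.4, for 60 min at 4 °C, with compound from DMSO (1% final). Nonspecific binding was taken with 1 µM ZM241385. After filtration, results are % displacement by 10 µM compound, ±STD, n = 3.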

Experiment [8] deals with T2, Adenosine receptor A1 (Homo sapiens). Description: Dissociation of [3H]CCPA from Adenosine A1 receptor in CHO cells at 10 uM as percent K-1. In kind it is cell-based. In short, it runs like this:
as §2

The target is the same in experiment [9]. Nature of the experiment: Ability to displace the binding of [3H]DPCPX to the ligand binding site of CHO:hA1 (human Adenosine A1 receptor) at concentration of 10 uM. In short, it runs like this: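 Membranes came from hypotonic lysis of CHO:hA1 cells, a 100 000g pellet and ADA 2 U/mL treatment for 30 min at 37 °C. Membranes (100 µg protein) were incubated with 1 nM [3H]DPCPX in Tris-HCl pH 7.4 for 150 min at 25 °C, with compound added from DMSO (1% final). Nonspecific binding was taken with 1 µM DPCPX, and bound ligand was separated on GF/B filters.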

Chain of Adenosine receptor A2a (Homo sapiens) (P29274 whole entry): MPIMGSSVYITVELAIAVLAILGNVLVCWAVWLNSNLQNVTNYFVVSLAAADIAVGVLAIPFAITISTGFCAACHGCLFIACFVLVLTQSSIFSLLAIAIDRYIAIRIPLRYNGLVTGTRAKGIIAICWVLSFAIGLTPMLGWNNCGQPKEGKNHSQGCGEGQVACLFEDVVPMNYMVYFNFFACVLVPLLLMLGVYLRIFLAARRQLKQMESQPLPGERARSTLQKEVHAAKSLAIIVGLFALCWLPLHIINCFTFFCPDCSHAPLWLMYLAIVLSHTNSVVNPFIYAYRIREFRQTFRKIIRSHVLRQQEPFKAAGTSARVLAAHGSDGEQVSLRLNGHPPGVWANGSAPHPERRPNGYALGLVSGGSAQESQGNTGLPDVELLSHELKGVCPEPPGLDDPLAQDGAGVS

For `Nc1sc2c(c1C(=O)c1ccc3ccccc3c1)CCC2`, the values for the inhibition in experiment [1], in [7] and in [9] were 54%, -0% and 14.5%, respectively. The Change was -19% in [2], -14% in experiment [3], -15% in experiment [4] and -51% in [5]. The compound further yielded a T1/2 increase in [6] of 42%. Moreover, the K-1 decrease in experiment [8] worked out at 29%.
As for `Nc1sc2c(c1C(=O)c1ccc(I)c3ccccc13)CCCC2`, the results for the inhibition in experiment [1], in experiment [7] and in experiment [9] were 48%, 3% and 15.3%, respectively. The Change is -3% in experiment [2], -4% in experiment [3], -24% in [4] and -67% in [5]. Besides, in [6], the T1/2 increase was found to be 60%. For the same compound, the K-1 decrease in experiment [8] was 38%.
With `Nc1sc2c(c1C(=O)c1ccc(Br)c3ccccc13)CCCC2`, the inhibition in experiment [1] stood at 48.5%; in [7], 3%; in experiment [9] it was 12%. In addition, the Change in experiment [2] was -6%; in experiment [3] it was -10%; in experiment [4] it was -29%; in experiment [5], -72%. The compound also showed a T1/2 increase in [6] of 43%. Further, the K-1 decrease in experiment [8] was 30%.
On to `Cc1sc(N)c(C(=O)c2cc(C)c3cc(Cl)ccc3c2)c1C`, for which the inhibition in experiment [1] was -0%; in experiment [7], -0%; in [9], 4%. The Change in experiment [2] was -0%; in experiment [3], -0%; in experiment [4], -18%; in experiment [5], -24%.
Regarding `Nc1sc2c(c1C(=O)c1ccc3ccccc3c1)CCCC2`, the inhibition in experiment [1] is -0%; in experiment [7], -0%; in experiment [9], 3.3%. Moreover, the Change in experiment [2] was -13%; in experiment [3], -24%; in [4], -28%; in experiment [5], -42%. The same compound yielded a T1/2 increase in experiment [6] of 10%. In experiment [8], this compound displayed a K-1 decrease of 9%.
Consider `COc1ccc(C(=O)c2c(N)sc3c2CCC3)c2ccccc12`, for which the inhibition in experiment [1] is 57%; in [7] it was -0%; in [9] it was 19%. Moreover, the Change was -6% in experiment [2], -3% in experiment [3], -8% in experiment [4] and -35% in [5].
As for `Nc1sc2c(c1C(=O)c1cccc3ccccc13)CCCC2`, the values for the inhibition in experiment [1], in [7] and in experiment [9] were 34.5%, -0% and 2%, respectively. Further, the Change was -11% in [2], -15% in [3], -22% in [4] and -52% in [5]. For the same compound, the T1/2 increase in [6] was determined as 29%. This compound also yielded a K-1 decrease in [8] of 23%.
In the case of `Nc1sc2c(c1C(=O)c1ccc(Cl)c3ccccc13)CCC2`, the inhibition in experiment [1], in experiment [7] and in experiment [9] was -0% each time. Further, the Change was -10% in experiment [2], 15% in [3], -27% in [4] and -55% in [5]. This compound showed a T1/2 increase in experiment [6] of 43%. In [8], this compound registered a K-1 decrease of 30%.
On to `Cc1sc(N)c(C(=O)c2ccc3ccccc3c2)c1C`, for which the inhibition in experiment [1], in experiment [7] and in [9] was -0% in each case. The Change is -1% in experiment [2], -4% in [3], -8% in [4] and -28% in experiment [5].
For `Nc1sc2c(c1C(=O)c1ccc3ccccc3c1)CCN(Cc1ccccc1)C2`, the inhibition was 22% in experiment [1], -0% in experiment [7] and 2.5% in experiment [9]. The Change in [2] was -11%; in experiment [3], -12%; in [4], -18%; in experiment [5] it was -60%.
In the case of `Nc1sc2c(c1C(=O)c1ccc3ccccc3c1)CCN(Cc1ccccc1F)C2`, the inhibition in [1] was -0%; in experiment [7] it was -0%; in experiment [9], 3%. The Change in experiment [2] is -3%; in experiment [3], -3%; in experiment [4], -10%; in experiment [5] it was -31%.
Turning to `Nc1sc2c(c1C(=O)c1cccc3ccccc13)CCC2`, the inhibition is -0% in experiment [1], -0% in experiment [7] and 8% in experiment [9]. Besides, the Change is -0.6% in experiment [2], -6% in [3], -29% in experiment [4] and -60% in [5]. In addition, in experiment [6], the T1/2 increase is -0%. Also, in experiment [8], the K-1 decrease was -0%.
For the compound `Nc1sc2c(c1C(=O)c1ccc(Br)c3ccccc13)CCC2`, the values for the inhibition in experiment [1], in experiment [7] and in experiment [9] were 22%, -0% and -0%, respectively. In addition, the Change in experiment [2] is 3%; in [3], 19%; in [4], -14%; in [5], -67%. For the same compound, in experiment [6], the T1/2 increase is 4%. The same compound had a K-1 decrease in [8] of 4%.
For the compound `Nc1sc2c(c1C(=O)c1ccc(I)c3ccccc13)CCC2`, the inhibition in experiment [1] is -0%; in experiment [7], -0%; in experiment [9], 3.3%. Also, the Change in experiment [2] is -6%; in experiment [3] it was -8%; in experiment [4] it was -22%; in experiment [5], -75%. In addition, the T1/2 increase in experiment [6] stood at 41%. For the same compound, the K-1 decrease in [8] was 29%.
On to `Nc1sc2ccccc2c1C(=O)c1cccc2ccccc12`, for which the inhibition in experiment [1] is 19%; in experiment [7], -0%; in [9], 13.5%. Also, the Change in experiment [2] is 17%; in experiment [3], 9%; in experiment [4], 1%; in [5] it was -37%.
Consider `Cc1sc(N)c(C(=O)c2cccc(C(F)(F)F)c2)c1C`, for which the inhibition is 21% in experiment [1], -0% in experiment [7] and -0% in experiment [9]. In addition, the Change is -1% in [2], -7% in experiment [3], -13% in [4] and -50% in [5]. In experiment [6], this compound registered a T1/2 increase of 43%. The compound further yielded a K-1 decrease in [8] of 30%.
With `Nc1sc2c(c1C(=O)c1ccc(Cl)c3ccccc13)CCCC2`, the inhibition in experiment [1] is 30.5%; in [7], -0%; in experiment [9], 4.8%. Also, the Change was -11% in [2], 3% in experiment [3], -25% in experiment [4] and -44% in [5]. Moreover, the T1/2 increase in [6] worked out at 36%. This compound showed a K-1 decrease in [8] of 27%.
For the compound `Cc1cc(C(=O)c2c(N)sc3c2CCC3)cc2ccccc12`, the inhibition in experiment [1] was -0%; in experiment [7], -0%; in experiment [9], 6%. For the same compound, the Change in experiment [2] was -0%; in [3], -7%; in experiment [4], -13%; in experiment [5], -34%.
